# Assay outcomes deposited in PubChem by several laboratories.
# CASP6 VEID inh – inhibitors of human caspase-6; AID 686996; purified caspase-6, Z-VEID-R110 cleavage fluorescence; 350,000 tested, 0.53% active; inhibition, % at 12.5 µM;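 active = mean inhibition across replicates at least about 35%, with every replicate also reaching that limit, limit read from the data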;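 note: 0% = median of neutral control wells and 100% = no fluorescence left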
# MBD2 DNA inh – MBD2-methylated oligo binding inhibition. inhibition, % at 4.4 µM. 370,000 tested, 0.31% active. TR-FRET, MBD2 binding to methylated oligonucleotide. Q9UBB5; in the data active = inhibition above about 13%
# TDP2 inh – TDP2 (human) inhibition, absorbance primary screen. O95551. recombinant TDP2, T5PNP hydrolysis, p-nitrophenol absorbance 415 nm. inhibition, % at 12.8 µM. 370,000 tested, 0.34% active;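 active = inhibition above the mean of all tested compounds plus 3 SD, set per campaign, cut at about 25% in these data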;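 note: 0% = DMSO with enzyme and 100% = buffer with substrate but no TDP2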
#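 System: recombinant human TDP2 / Amount: 120 nM TDP2 per well / Also added: 5 mM T5PNP chromogenic substrate / Doses: 12.8 µM single point, 1% DMSO / Incubation: 2 h at 37 °C / Detection: p-Nitrophenol epi absorbance / Evaluation: % inhibition relative to enzyme-containing and enzyme-free wells / Repeats: singlicate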
# LEDGF integ inh – blocks HIV-1 LEDGF/p75-dependent DNA integration. TR-FRET IN-LEDGF/p75 DNA integration, Eu/Cy5. 370,000 tested, 0.64% active. AID 743269. inhibition, % at 3.7 µM;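 active = inhibition above the screen-wide mean plus 3 SD, cut at about 13% in these data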;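 note: signal is the Cy5 over europium emission ratio at 671 and 618 nm; 0% = plate median of compound wells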
# UHRF1 MBD2 ctr – UHRF1 methyl-DNA binding inhibition; inhibition, % at 4.4 µM; Q96T88; UHRF1 binding to methylated oligo, TR-FRET; 370,000 tested, 0.75% active; in the data active = inhibition above about 21%;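 note: UHRF1 SRA domain binding a hemimethylated CpG hairpin DNA probe; 0% = median of test compound wells and 100% = reference inhibitor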
# NSD2 HMT inh – blocks human histone methyltransferase NSD2. O96028. NSD2 peptide methylation, AlphaScreen, 120 min. inhibition, % at 12.5 µM. 310,000 tested, 0.54% active. AID 743445; in the data active = inhibition above about 50%
# Starred values were filed as active, the others as inactive; nt = not tested or not shown; ! = repeats disagree. Compounds with a hit are over-represented: about 1.8% of the library has one in this group of screens.
SMILES,CASP6 VEID inh,MBD2 DNA inh,TDP2 inh,LEDGF integ inh,UHRF1 MBD2 ctr,NSD2 HMT inh
O=C(CNC(=O)c1ccc(Cl)cc1)OCc1nc2ccccc2s1,2,4,3,-1,25*,-4
C[C@@H]1CN([C@@H](C)CO)C(=O)c2cc(C3=CCCC3)cnc2O[C@@H]1CN(C)C(=O)Nc1cccc(F)c1,-2,nt,nt,nt,nt,nt
CCC(=O)N1CC2(C1)[C@H](c1ccc(-c3cccc(OC)c3)cc1)[C@@H](CO)N2C(C)=O,3,nt,nt,nt,nt,nt
COc1cccc(/C=N/Nc2cc(Cl)nc(C)n2)c1O,-3,-6,10,2,-1,-1
C[C@@H]1C=C(C(=O)O)O[C@H](OCc2ccc(CO)cc2)C1,2,0,14,1,55*,nt
O=C(C[C@@H]1CC[C@@H]2[C@H](COC[C@H](O)CN2C(=O)C2CCOCC2)O1)NCc1ccncc1,2,nt,nt,nt,nt,nt
CC(C)C(=O)NC(=S)Nc1sc2c(c1C(N)=O)CCCC2,4,6,5,1,50*,0
O=S(=O)(NCC(c1cccnc1)N1CCOCC1)c1ccc(Cl)cc1 (centres undefined),-1,-6,9,1,25*,-2
O=C(NCC[C@H]1CC[C@H](NC(=O)c2ccccc2F)[C@H](CO)O1)c1ccc2c(c1)OCO2,0,nt,nt,nt,nt,nt
O=C(Cn1cnc2c(NCc3ccccc3)ncnc21)NCc1ccc2[nH]ccc2c1,-2,6,2,-1,24*,nt
CCN1c2ccccc2N(C)C1(C)c1ccccc1 (centres undefined),nt,nt,nt,nt,nt,63*
Cc1cccc(-n2nc3c(c2NC(=O)c2ccco2)CSC3)c1C,nt,1,-4,29*,6,nt
Cc1ccc(NC(=O)CN2C(=O)N/C(=C/c3cccn3-c3ccc(C(=O)O)cc3)C2=O)cc1,nt,72*,16,57*,102*,nt
COc1ccc(S(=O)(=O)N[C@H]2CC[C@@H](CC(=O)NCCc3ccccc3)O[C@@H]2CO)cc1,-1,nt,nt,nt,nt,nt
COc1cc(SC)ccc1C(=O)OC(C)C(=O)NC1CCCC1 (centres undefined),38*,2,-1,0,5,-1
N#Cc1nc(-c2cccs2)oc1NCc1ccco1,nt,-5,0,12,-4,4
O=C(N[C@H]1CC[C@@H](CCNC(=O)C2CCC2)O[C@H]1CO)c1ccncc1,0,nt,nt,nt,nt,nt
CCN1CCN(Cc2ccc(OC)c(OCc3ccccc3)c2)CC1,nt,1,6,2,-1,9
CS(=O)(=O)N(CC(=O)N1CCCCCC1)c1ccc(Cl)cc1,0,-2,6,7,29*,-4
NS(=O)(=O)c1cccc(NC(=O)c2ccc3nc[nH]c3c2)c1,54*,-6,-15,5,-2,nt
COc1cccc(NC(=S)N(CCN(C)C)Cc2cccs2)c1,0,8,-1,1,21*,2
COc1ccc(CNC(=O)C[C@H]2C[C@@H]3c4cc(NS(C)(=O)=O)ccc4O[C@@H]3[C@@H](CO)O2)cc1,-1,nt,nt,nt,nt,nt
Cc1cc(C)nc(NS(=O)(=O)c2ccc(Br)cc2)n1,nt,3,-6,0,0,-8
C=CCOc1c(OC)cc(/C=N/Nc2cccc(C(=O)O)c2)c(Br)c1Br,43*,3,-4,3,9,11
Cc1cc(C)nc(SCC(=O)Nc2ccc(S(=O)(=O)Nc3ncccn3)cc2)n1,-9,-2,1,0,-2,-5
SMILES,CASP6 VEID inh,MBD2 DNA inh,TDP2 inh,LEDGF integ inh,UHRF1 MBD2 ctr,NSD2 HMT inh
Cc1ccc(S(=O)(=O)NC2CCCCC2)cc1C(=O)N1CCC(C(N)=O)CC1,3,0,-1,1,67*,11
CCOc1ccccc1NC(=O)CN(c1cc(C)cc(C)c1)S(=O)(=O)c1c(C)noc1C,1,0,6,-2,27*,nt
CCc1nc2ccc(C(=O)N3CCN(c4ccccc4)CC3)cc2nc1CC,1,-1,-7,-2,-1,4
Fc1ccc(/C=N/NC(=S)Nc2cccnc2)cc1,48*,6,-5,3,4,0
Cc1ccccc1-c1ccc2c(c1)O[C@H](CN(C)C(=O)c1ccccn1)[C@H](C)CN([C@H](C)CO)S2(=O)=O,0,nt,nt,nt,nt,nt
COc1ccc(S(=O)(=O)N2CCOCC2)cc1C(=O)NCC(c1ccccc1)c1ccccc1,50*,-1,1,3,1,-4
CN(C)CCNC(=O)c1cccc2nc3c(ccc4ccccc43)nc12,-27,31*,-3,-1,-33,22
COc1cc2c(c(OC)c1OC)-c1ccc(NC(=O)c3ccc(F)cc3)c(=O)cc1[C@@H](NC(C)=O)CC2,nt,8,19,7,21*,6
Cc1cccc(/N=C/c2c(C)[nH]n(-c3ccccc3)c2=O)n1,-1,-3,18,-2,-6,1
Cc1cccc(C(=O)NNC(=O)c2ccc(-c3ccccc3)cc2)c1,nt,5,0,-1,2,-6
COC(=O)Nc1cc([N+](=O)[O-])ccc1OC,0,-3,-5,-3,-1,0
Cc1cnc(C(=O)OCC(=O)NC2CCCCCC2)cn1,2,1,3,-1,22*,3
CCCNC(=O)Nc1ccc2c(c1)C(=O)N(C)C[C@@H](OC)[C@@H](C)CN(C(=O)C1CCOCC1)[C@@H](C)CO2,-4,nt,nt,nt,nt,nt
Cc1cc(C(C)(C)C)c(O)c(C(C)(C)C)c1,-3,-2,-5,2,3,nt
O=C(O)c1ccc(NC2=C(N3CCOCC3)C(=O)c3ccccc3C2=O)cc1,nt,-6,22,2,-3,95*
CCC(=O)Nc1ccc2c(c1)OC[C@@H](C)N(CC1CCOCC1)C[C@H](C)[C@H](OC)CN(C)C2=O,-3,nt,nt,nt,nt,nt
C=CCCC1CN(CC=C)S(=O)(=O)c2c(F)cccc2O1 (centres undefined),1,8,6,1,22*,nt
COc1cccc(NC(=S)N(CCCN2CCC(C)CC2)Cc2cccs2)c1,-8,0,10,2,1,nt
C[C@H]1COc2cc(N3CC[C@H](O)C3)ccc2S(=O)(=O)N1,-3,2,-8,-5,62*,nt
Cc1nc(NC(=O)COC(=O)[C@@H](NC(=O)c2ccco2)C(C)C)c(Cl)cc1Cl,5,-3,0,-8,42*,-7
CC(=O)N(C)C[C@H]1Oc2ncc(/C=C/c3ccccc3)cc2C(=O)N([C@@H](C)CO)C[C@H]1C,2,nt,nt,nt,nt,nt
O=C(N[C@@H]1CC[C@@H](CC(=O)N2CCc3ccccc3C2)O[C@@H]1CO)C1CC1,5,nt,nt,nt,nt,nt
